According to ChEMBL document CHEMBL1139076, “Structural simplification of bioactive natural products with multicomponent synthesis: dihydropyridopyrazole analogues of podophyllotoxin” (2007):

Key:
[1] = Cytotoxicity against human MCF7AZ cells assessed as viability at 5 uM after 48 hrs by MTT method relative to control; format: functional; conditions: MCF7/AZ, read-out: Activity
How it was run: (§1)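 Cells treated 48 h with compound at final 5 µM. Viability was read as mitochondrial dehydrogenase activity by MTT and expressed as % of the 100% DMSO control. Values are mean ± s.d. from two experiments.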

HeLa = experiment: Cytotoxicity against human HeLa cells assessed as viability at 5 uM after 48 hrs by MTT method relative to control; format: functional; conditions: read-out: Activity; how it was run: as §1
Jurkat [2] = experiment: Cytotoxicity against human Jurkat cells assessed as viability at 5 uM after 48 hrs by MTT method relative to control; format: functional; conditions: read-out: Activity; how it was run: as §1
Jurkat [3] = experiment: Induction of apoptosis in human Jurkat cells at 50 uM by flow cytometric annexin-V/propidium iodide assay; format: functional, cell-based; conditions: TDE = time-dependent effect
How it was run: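 Human T-cell leukemia Jurkat cells were exposed to compound alongside a DMSO control and harvested after 12, 24, 36 and 48 hours. Apoptosis was read by flow cytometry after annexin-V and propidium iodide staining.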

[4] = Cytotoxicity against human MCF7AZ cells assessed as viability at 50 uM after 48 hrs by MTT method relative to control; format: functional; conditions: MCF7/AZ, read-out: Activity
How it was run: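 MCF7-AZ cells were exposed 48 h to compound at final 50 µM. Viability was read as mitochondrial dehydrogenase activity by MTT, relative to DMSO control.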

Jurkat [5] = experiment: Induction of apoptosis in human Jurkat cells at 50 uM after 48 hrs by flow cytometric annexin-V/propidium iodide assay; format: functional
How it was run: (§2)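 Jurkat cells were treated for 12, 24, 36 or 48 h against a DMSO control. Apoptosis was scored by flow cytometry after annexin-V/propidium iodide staining.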

Jurkat [6] = experiment: Induction of apoptosis in human Jurkat cells at 5 uM by flow cytometric annexin-V/propidium iodide assay; format: functional, cell-based; conditions: TDE = time-dependent effect; how it was run: as §2
Jurkat [7] = experiment: Induction of apoptosis in human Jurkat cells at 5 uM after 48 hrs by flow cytometric annexin-V/propidium iodide assay; format: functional; how it was run: as §2

SMILES	viability at 5 µM [1]	viability at 5 µM (HeLa)	viability at 5 µM (Jurkat [2])	Activity (Jurkat [3])	viability at 50 µM [4]	Activity (Jurkat [5])	Activity (Jurkat [6])	Activity (Jurkat [7])
CSc1ccc(C2C3=C(COC3=O)Nc3[nH]nc(C)c32)cc1 (stereo not given)	95%	45%	87%	–	–	–	–	–
Cc1nc2ccccc2nc1C1C2=C(COC2=O)Nc2[nH]nc(C)c21 (stereo not given)	100%	72%	97%	–	–	–	–	–
COc1ccc(C2C3=C(COC3=O)Nc3[nH]nc(C)c32)cc1OC (stereo not given)	95%	73%	88%	–	–	–	–	–
Cc1n[nH]c2c1C(c1ccccc1[N+](=O)[O-])C1=C(COC1=O)N2 (stereo not given)	99%	71%	64%	–	–	–	–	–
Cc1n[nH]c2c1C(c1cc(Br)c(O)c(Br)c1)C1=C(COC1=O)N2 (stereo not given)	60%	58%	58%	–	–	–	–	–
Cc1n[nH]c2c1C(c1cccnc1)C1=C(COC1=O)N2 (stereo not given)	96%	69%	88%	–	–	–	–	–
COc1cc(C2C3=C(COC3=O)Nc3[nH]nc(C)c32)cc(Br)c1OC(C)=O (stereo not given)	46%	47%	36%	–	–	–	–	–
COc1cc([C@@H]2c3cc4c(cc3[C@@H](O[C@@H]3O[C@@H]5CO[C@@H](C)O[C@H]5[C@H](O)[C@H]3O)[C@H]3COC(=O)[C@H]23)OCO4)cc(OC)c1O [ETOPOSIDE]	76%	91%	75%	tde	57%	70%	–	–
Cc1n[nH]c2c1C(c1cccs1)C1=C(COC1=O)N2 (stereo not given)	98%	82%	74%	–	–	–	–	–
Cc1n[nH]c2c1C(c1ccccc1)C1=C(COC1=O)N2 (stereo not given)	84%	74%	87%	–	–	–	–	–
Cc1n[nH]c2c1C(c1ccc(Br)cc1)C1=C(COC1=O)N2 (stereo not given)	92%	62%	90%	–	–	–	–	–
Cc1n[nH]c2c1C(c1ccccc1Br)C1=C(COC1=O)N2 (stereo not given)	100%	57%	90%	–	–	–	–	–
Cc1n[nH]c2c1C(c1cccc(Br)c1)C1=C(COC1=O)N2 (stereo not given)	63%	51%	68%	–	–	–	tde	70%
Cc1n[nH]c2c1C(C)C1=C(COC1=O)N2 (stereo not given)	97%	70%	78%	–	–	–	–	–
COc1cc(C2C3=C(COC3=O)Nc3[nH]nc(C)c32)cc(OC)c1OC (stereo not given)	58%	50%	47%	–	–	–	tde	70%
C=C(C)[C@@H]1CC=C(C2C3=C(COC3=O)Nc3[nH]nc(C)c32)CC1 (stereo not given in full)	91%	95%	89%	–	–	–	–	–

SMILES	viability at 5 µM [1]	viability at 5 µM (HeLa)	viability at 5 µM (Jurkat [2])	Activity (Jurkat [3])	viability at 50 µM [4]	Activity (Jurkat [5])	Activity (Jurkat [6])	Activity (Jurkat [7])
COc1cc2c(cc1OC)[C@@H](c1cc(OC)c(OC)c(OC)c1)C1=C(COC1=O)N2	58%	53%	35%	–	–	–	–	–
Cc1n[nH]c2c1C(c1cccc(F)c1)C1=C(COC1=O)N2 (stereo not given)	76%	99%	84%	–	–	–	–	–
Cc1n[nH]c2c1C(c1cnn(-c3ccccc3)c1Cl)C1=C(COC1=O)N2 (stereo not given)	100%	58%	94%	–	–	–	–	–
Cc1n[nH]c2c1C(c1ccc(C3C4=C(COC4=O)Nc4[nH]nc(C)c43)cc1)C1=C(COC1=O)N2 (stereo not given)	99%	56%	96%	–	–	–	–	–
Cc1n[nH]c2c1C(c1ccc(Cl)c(Cl)c1)C1=C(COC1=O)N2 (stereo not given)	56%	88%	71%	–	–	–	–	–
Cc1n[nH]c2c1C(c1ccc(OC(F)(F)F)cc1)C1=C(COC1=O)N2 (stereo not given)	84%	97%	97%	–	–	–	–	–
CCOc1c(Br)cc(C2C3=C(COC3=O)Nc3[nH]nc(C)c32)cc1OC (stereo not given)	49%	52%	28%	–	–	–	–	–
COc1cc([C@H]2C3=C(COC3=O)Nc3cc4c(cc32)OCO4)cc(OC)c1OC	52%	54%	54%	–	–	–	–	–
COc1cc(C2C3=C(COC3=O)Nc3[nH]nc(C)c32)cc([N+](=O)[O-])c1O (stereo not given)	89%	78%	90%	–	–	–	–	–
Cc1n[nH]c2c1C(c1ccncc1)C1=C(COC1=O)N2 (stereo not given)	100%	94%	92%	–	–	–	–	–
Cc1n[nH]c2c1C(c1ccc(N(C)C)c(Br)c1)C1=C(COC1=O)N2 (stereo not given)	59%	55%	34%	–	–	–	–	–
COc1cc([C@@H]2c3cc4c(cc3[C@H](O)[C@H]3COC(=O)[C@H]23)OCO4)cc(OC)c1OC [PODOFILOX]	55%	19%	18%	–	–	–	tde	70%
Cc1n[nH]c2c1C(c1ccsc1)C1=C(COC1=O)N2 (stereo not given)	100%	98%	82%	–	–	–	–	–
Cc1n[nH]c2c1C(c1c(C)nc3sccn13)C1=C(COC1=O)N2 (stereo not given)	100%	84%	85%	–	–	–	–	–
Cc1n[nH]c2c1C(c1cccc(Cl)c1)C1=C(COC1=O)N2 (stereo not given)	54%	43%	76%	–	–	–	–	–
COc1ccc(C2C3=C(COC3=O)Nc3[nH]nc(C)c32)cc1 (stereo not given)	82%	73%	94%	–	–	–	–	–
